Measured values taken from ChEMBL document CHEMBL1157314, “Antibacterial, partially acetylated oligorhamnosides from Cleistopholis patens” (2006).
Activity calls are given as the source filed them.

Key:
Format in all cases: functional
[1] = system: Staphylococcus aureus; assay: Antibacterial activity against methicillin-resistant Staphylococcus aureus ATCC 33591 after 24 hrs by broth microdilution method; conditions: for MIC: ATCC 33591, 24 h
Procedure, shortened: (§1)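 Broth microdilution following NCCLS M7-A6 (2003), with inoculum at the recommended densities. Isolates were placed into panel wells with an autoinoculator and grown in cation-adjusted Mueller-Hinton broth at 35°C in ambient air for overnight to 24 h. Panels were read by eye, and the MIC was taken as no visible growth.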

[2] = system: Staphylococcus aureus; assay: Antibacterial activity against methicillin-resistant Staphylococcus aureus 78-13607A after 24 hrs by broth microdilution method; procedure, shortened: as §1
[3] = system: Staphylococcus haemolyticus; assay: Antibacterial activity against oxacillin-resistant Staphylococcus haemolyticus 107-1240C isolate after 24 hrs by broth microdilution method; procedure, shortened: as §1
[4] = system: Enterococcus faecalis; assay: Antibacterial activity against ampicillin and vancomycin-susceptible Enterococcus faecalis ATCC 29212 after 24 hrs by broth microdilution method; conditions: ATCC 29212, 24 h; procedure, shortened: as §1
[5] = system: Streptococcus pneumoniae; assay: Antibacterial activity against penicillin-intermediate resistant Streptococcus pneumoniae ATCC 49619 after 24 hrs by broth microdilution method; conditions: ATCC 49619, 24 h; procedure, shortened: as §1
[6] = system: Streptococcus pneumoniae; assay: Antibacterial activity against penicillin-resistant Streptococcus pneumoniae 33-50B isolate after 24 hrs by broth microdilution method; procedure, shortened: as §1
[7] = system: Corynebacterium jeikeium; assay: Antibacterial activity against Corynebacterium jeikeium 15-196A isolate after 24 hrs by broth microdilution method
Procedure, shortened: (§2)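 Broth microdilution following NCCLS M7-A6 (2003) inocula; isolates transferred aseptically into panel wells with an autoinoculator; cation-adjusted Mueller-Hinton broth; incubated overnight to 24 h at 35°C in ambient air; panels read by eye, MIC taken as lowest concentration with no visible growth.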

[8] = system: Streptococcus pyogenes; assay: Antibacterial activity against erythromycin-resistant Streptococcus pyogenes 91-8747 isolate after 24 hrs by broth microdilution method; procedure, shortened: as §1
[9] = system: Streptococcus mitis; assay: Antibacterial activity against penicillin-resistant Streptococcus mitis 61-2900C isolate after 24 hrs by broth microdilution method; procedure, shortened: as §1
[10] = system: Pseudomonas aeruginosa; assay: Antibacterial activity against sPseudomonas aeruginosa ATCC 27853 after 24 hrs by broth microdilution method; conditions: ATCC 27853, 24 h; procedure, shortened: as §2
[11] = system: Escherichia coli; assay: Antibacterial activity against sEscherichia coli ATCC 25922 after 24 hrs by broth microdilution method; conditions: ATCC 25922, 24 h; procedure, shortened: as §2
[12] = system: Staphylococcus; assay: Antibacterial activity against mupirocin-resistant coagulase negative Staphylococcus 63-18A isolate after 24 hrs by broth microdilution method; procedure, shortened: as §1
[13] = system: Staphylococcus; assay: Antibacterial activity against quinupristin/dalfopristin-resistant coagulase negative Staphylococcus 90-10840A isolate after 24 hrs by broth microdilution method; procedure, shortened: as §1
[14] = system: Staphylococcus; assay: Antibacterial activity against coagulase negative linezolid-resistant Staphylococcus 82-1645A isolate after 24 hrs by broth microdilution method; procedure, shortened: as §1
[15] = system: Enterococcus faecalis; assay: Antibacterial activity against vancomycin-resistant Enterococcus faecalis 48-22D isolate with vanA phenotype after 24 hrs by broth microdilution method; procedure, shortened: as §1
[16] = system: Enterococcus faecalis; assay: Antibacterial activity against vancomycin-resistant Enterococcus faecalis 82-876D with vanB phenotype isolate after 24 hrs by broth microdilution method; procedure, shortened: as §1
[17] = system: Enterococcus faecalis; assay: Antibacterial activity against linezolid-resistant Enterococcus faecalis 15-5341 isolate after 24 hrs by broth microdilution method; procedure, shortened: as §1
[18] = system: Enterococcus faecalis; assay: Antibacterial activity against gentamycin and streptomycin-resistant Enterococcus faecalis 39-11D isolate after 24 hrs by broth microdilution method; procedure, shortened: as §1
[19] = system: Bacillus sp.; assay: Antibacterial activity against tetracycline-resistant Bacillus sp. 107-1461D isolate after 24 hrs by broth microdilution method; conditions: Bacillus sp. (in: firmicutes); procedure, shortened: as §1
[20] = system: Bacillus sp.; assay: Antibacterial activity against trimethoprim/sulfamethaxazole-resistant Bacillus sp. 67-1057A isolate after 24 hrs by broth microdilution method; conditions: Bacillus sp. (in: firmicutes); procedure, shortened: as §1
[21] = system: Bacillus sp.; assay: Antibacterial activity against erythromycin-resistant Bacillus sp. 32-2406A isolate after 24 hrs by broth microdilution method; conditions: Bacillus sp. (in: firmicutes); procedure, shortened: as §1
[22] = system: Streptococcus pneumoniae; assay: Antibacterial activity against multidrug resistant Streptococcus pneumoniae 68-2307B isolate after 24 hrs by broth microdilution method; procedure, shortened: as §1
[23] = system: Streptococcus pneumoniae; assay: Antibacterial activity against erythromycin and clindamycin-resistant Streptococcus pneumoniae 4-38B isolate after 24 hrs by broth microdilution method; procedure, shortened: as §1
[24] = system: Streptococcus pneumoniae; assay: Antibacterial activity against erythromycin-resistant and clindamycin-susceptible Streptococcus pneumoniae 35-405B isolate after 24 hrs by broth microdilution method; procedure, shortened: as §1
[25] = system: Streptococcus pneumoniae; assay: Antibacterial activity against levofloxacin-resistant Streptococcus pneumoniae 2-2784A isolate after 24 hrs by broth microdilution method; procedure, shortened: as §1
[26] = system: Streptococcus; assay: Antibacterial activity against erythromycin and clindamycin-resistant beta-haemolytic sStreptococcus 91-526D isolate after 24 hrs by broth microdilution method; procedure, shortened: as §1
[27] = system: Streptococcus; assay: Antibacterial activity against erythromycin-resistant and clindamycin-susceptible beta-haemolytic sStreptococcus 109-820D isolate after 24 hrs by broth microdilution method; procedure, shortened: as §1
[28] = system: Streptococcus; assay: Antibacterial activity against levofloxacin-resistant beta-haemolytic sStreptococcus 19-756A isolate after 24 hrs by broth microdilution method; procedure, shortened: as §1
[29] = system: Streptococcus; assay: Antibacterial activity against mupirocin-resistant viridans group sStreptococcus 32-2395A isolate after 24 hrs by broth microdilution method; procedure, shortened: as §1
[30] = system: Streptococcus; assay: Antibacterial activity against levafloxacin-resistant viridans group Streptococcus 107-6380A isolate after 24 hrs by broth microdilution method; procedure, shortened: as §1
[31] = system: Streptococcus; assay: Antibacterial activity against linezolid-resistant viridans group Streptococcus 27-2832A isolate after 24 hrs by broth microdilution method; procedure, shortened: as §1
[32] = system: Streptococcus; assay: Antibacterial activity against multidrug-resistant viridans group Streptococcus 58-1602D isolate after 24 hrs by broth microdilution method; procedure, shortened: as §1

CCC[C@@H]1C[C@@H](C(=O)N[C@@H]([C@H]2O[C@H](SC)[C@H](O)[C@@H](O)[C@H]2O)[C@H](C)Cl)N(C)C1 [CLINDAMYCIN]
0.12 µg/mL: MIC [2]
> 8 µg/mL: MIC [1]

O=C(O)c1cn(C2CC2)c2cc(N3CCNCC3)c(F)cc2c1=O [CIPROFLOXACIN]
0.5 µg/mL: MIC [1]
> 4 µg/mL: MIC [2]

CO[C@H]1/C=C/O[C@@]2(C)Oc3c(C)c(O)c4c(O)c(c(/C=N/N5CCN(C)CC5)c(O)c4c3C2=O)NC(=O)/C(C)=C\C=C\[C@H](C)[C@H](O)[C@@H](C)[C@@H](O)[C@@H](C)[C@H](OC(C)=O)[C@@H]1C [RIFAMPIN]
≤ 0.25 µg/mL: MIC [1] | MIC [2]

CN[C@H](CC(C)C)C(=O)N[C@H]1C(=O)N[C@@H](CC(N)=O)C(=O)N[C@H]2C(=O)N[C@H]3C(=O)N[C@H](C(=O)N[C@H](C(=O)O)c4cc(O)cc(O)c4-c4cc3ccc4O)[C@H](O)c3ccc(c(Cl)c3)Oc3cc2cc(c3O[C@@H]2O[C@H](CO)[C@@H](O)[C@H](O)[C@H]2O[C@H]2C[C@](C)(N)[C@H](O)[C@H](C)O2)Oc2ccc(cc2Cl)[C@H]1O [VANCOMYCIN]
0.5 µg/mL: MIC [12] | MIC [13] | MIC [14] | MIC [15] | MIC [16] | MIC [17] | MIC [18] | MIC [19] | MIC [20] | MIC [21] | MIC [22] | MIC [23] | MIC [24] | MIC [25] | MIC [26] | MIC [27] | MIC [28] | MIC [29] | MIC [30] | MIC [31] | MIC [32]
1 µg/mL: MIC [3] | MIC [4] | MIC [5] | MIC [6] | MIC [7] | MIC [8] | MIC [9] | MIC [10] | MIC [11]

CN(C)[C@@H]1C(O)=C(C(N)=O)C(=O)[C@@]2(O)C(O)=C3C(=O)c4c(O)cccc4[C@@](C)(O)[C@H]3C[C@@H]12 [TETRACYCLINE]
≤ 16 µg/mL: MIC [2]
> 8 µg/mL: MIC [1]

C/C(=C\C(=O)OCCCCCCCCC(=O)O)C[C@@H]1OC[C@H](C[C@@H]2O[C@H]2[C@@H](C)[C@H](C)O)[C@@H](O)[C@H]1O
active: Activity [1] | Activity [2]
